Measurements pooled from the literature.
Each line is one published result; the experiments were not run side by side.
ADRA2A: Alpha-2A adrenergic receptor (ADRA2A, Homo sapiens, UniProt P08913)
CA1: Carbonic anhydrase 1 (CA1, Homo sapiens, UniProt P00915)
CA2: Carbonic anhydrase 2 (CA2, Homo sapiens, UniProt P00918)

target	effect on	mode	technique	Ki [µM]	Structure (SMILES)
ADRA2A	ligand displacement		radioligand	0.161	Cc1cc(Oc2ncccc2CN2CCN(c3cccc(Cl)c3)CC2)ccc1-c1c(C)c(=O)[nH]c(=O)n1C
CA1	enzyme activity	inhibitor		9.9	O=C(O)COCCN1CCN(C(c2ccccc2)c2ccc(Cl)cc2)CC1 (stereo not drawn)
CA1	enzyme activity	inhibitor	stopped-flow	> 100	O=C(NCc1cn(-c2ccc(Cl)cc2)nn1)c1ccc(=O)oc1
CA2	enzyme activity	inhibitor	stopped-flow	0.0118	Cc1ccc(CCC(=O)Nc2nnc(S(N)(=O)=O)s2)cc1
CA1	enzyme activity	inhibitor	stopped-flow	> 100	O=C(NCc1cn(-c2ccc([N+](=O)[O-])cc2)nn1)c1ccc(=O)oc1
CA2	enzyme activity	inhibitor	stopped-flow	0.0311	CC1(C)CCN(CC(=O)Nc2nnc(S(N)(=O)=O)s2)CC1
ADRA2A	ligand displacement		radioligand	50.3	CCN1/C(=C/C(C)=O)Sc2ccc(F)cc21
CA2	enzyme activity	inhibitor	absorbance	20.3	CN(C/C=C/C#CC(C)(C)C)Cc1cccc2ccccc12
ADRA2A	ligand displacement		radioligand	0.146	Cc1cc(Oc2ncccc2CN2CCN(c3ccccc3[N+](=O)[O-])CC2)ccc1-c1c(C)c(=O)[nH]c(=O)n1C
CA2	enzyme activity	inhibitor	absorbance	8.17	CC[C@H]1OC(=O)[C@H](C)[C@@H](O[C@H]2C[C@@](C)(OC)[C@@H](O)[C@H](C)O2)[C@H](C)[C@@H](O[C@@H]2O[C@H](C)C[C@H](N(C)C)[C@H]2O)[C@](C)(O)C[C@@H](C)CN(C)[C@H](C)[C@@H](O)[C@]1(C)O
ADRA2A	ligand displacement		radioligand	0.0419	Cc1cc(Oc2ncccc2CN2CCN(c3cccc(C)c3C)CC2)ccc1-c1c(C)c(=O)[nH]c(=O)n1C
CA1	enzyme activity	inhibitor	stopped-flow	> 100	C#CCOC(=O)c1ccc(=O)oc1
CA2	enzyme activity	inhibitor	stopped-flow	0.0211	Cc1ccc(C(=O)Nc2nnc(S(N)(=O)=O)s2)cc1
CA1	enzyme activity	inhibitor		8.09	CCOC(=O)N1CCC(=C2c3ccc(Cl)cc3CCc3cccnc32)CC1
ADRA2A	ligand displacement		radioligand	0.08	Cc1cc(Oc2ncccc2CN2CCN(c3ccccc3Cl)CC2)ccc1-c1c(C)c(=O)[nH]c(=O)n1C
CA2	enzyme activity	inhibitor	absorbance	8.68	Nc1nc2c(ncn2COCCO)c(=O)[nH]1
ADRA2A	ligand displacement		radioligand	0.175	Cc1cc(Oc2ncccc2CN2CCN(c3ccccc3C(F)(F)F)CC2)ccc1-c1c(C)c(=O)[nH]c(=O)n1C
CA1	enzyme activity	inhibitor	stopped-flow	> 100	Cc1ccc(-n2cc(COC(=O)c3ccc(=O)oc3)nn2)cc1
